From ChEMBL document CHEMBL4602721, “Discovery of Potent Inhibitors against P-Glycoprotein-Mediated Multidrug Resistance Aided by Late-Stage Functionalization of a 2-(4-(Pyridin-2-yl)phenoxy)pyridine Analogue” (J Med Chem, 2020)
Activity calls are given as the source filed them. The rule behind the calls is not given here.

What was measured:
[1] = Cytotoxicity against human SW620/AD300 cells assessed as cell growth inhibition at 10 uM incubated for 48 hrs by SRB assay relative to control; assay type: cell-based; details: read-out: GI
SW620/AD300 = experiment: Downregulation of ABCB1 expression in human SW620/AD300 cells at 1 to 5 uM incubated for 48 hrs by Western blot analysis; assay type: functional, cell-based
Summary of the method: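 SW620 and SW620/AD300 cells compared for ABCB1 level; SW620/AD300 treated at 0, 1.0, 2.0 or 5.0 μM for 48 h, then ABCB1 protein assessed.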

[2] = Cytotoxicity against human NCI-H460/MX20 cells assessed as effect on cell proliferation at 2.5 to 5 uM measured after 48 hrs by SRB assay; assay type: cell-based
SW-620 = experiment: Induction of Rh123 accumulation in human SW620 cells at 0.01 to 0.5 uM incubated for 4 hrs by flow cytometry; assay type: functional, cell-based
Summary of the method: (§1)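 SW620 and SW620/AD300 cells exposed to 1 μg/mL rhodamine 123 with or without modulator; intracellular Rh123 content measured; mean ± SD of three independent experiments.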

[3] = molecular target: T1, Broad substrate specificity ATP-binding cassette transporter ABCG2 (Homo sapiens, UniProt Q9UNQ0); experiment: Reversal of ABCG2-mediated mitoxantrone resistance in human NCI-H460/MX20 cells assessed as potentiation of mitoxantrone-induced cytotoxicity by measuring change in mitoxantrone IC50 at 5 uM incubated for 48 hrs by SRB assay relative to mitoxantrone IC50; assay type: cell-based
T1 sequence (Q9UNQ0 whole entry): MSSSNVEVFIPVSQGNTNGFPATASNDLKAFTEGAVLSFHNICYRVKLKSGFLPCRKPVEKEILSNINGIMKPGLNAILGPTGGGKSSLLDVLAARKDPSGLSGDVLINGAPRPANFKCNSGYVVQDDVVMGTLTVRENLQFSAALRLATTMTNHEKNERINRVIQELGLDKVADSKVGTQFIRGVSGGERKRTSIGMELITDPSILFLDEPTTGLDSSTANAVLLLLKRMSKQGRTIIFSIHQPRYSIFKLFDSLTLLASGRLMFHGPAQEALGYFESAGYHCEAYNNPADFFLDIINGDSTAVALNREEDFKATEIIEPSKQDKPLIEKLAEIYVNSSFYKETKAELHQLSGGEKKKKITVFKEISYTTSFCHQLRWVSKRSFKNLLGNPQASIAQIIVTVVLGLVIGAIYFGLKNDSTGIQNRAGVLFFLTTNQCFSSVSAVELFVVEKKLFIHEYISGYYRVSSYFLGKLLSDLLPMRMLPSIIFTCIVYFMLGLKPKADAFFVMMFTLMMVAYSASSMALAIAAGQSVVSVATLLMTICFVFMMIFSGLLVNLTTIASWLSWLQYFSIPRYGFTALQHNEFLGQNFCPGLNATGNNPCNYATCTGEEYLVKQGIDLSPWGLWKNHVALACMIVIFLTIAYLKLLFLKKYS

[4] = molecular target: T1, Broad substrate specificity ATP-binding cassette transporter ABCG2; experiment: Reversal of ABCG2-mediated mitoxantrone resistance in human NCI-H460/MX20 cells assessed as potentiation of mitoxantrone-induced cytotoxicity by measuring change in mitoxantrone IC50 at 2.5 uM incubated for 48 hrs by SRB assay relative to mitoxantrone IC50; assay type: cell-based
[5] = Cytotoxicity against human KB-CV60 cells assessed as effect on cell proliferation at 2.5 to 5 uM measured after 48 hrs by SRB assay; assay type: cell-based
[6] = molecular target: T2, ATP-dependent translocase ABCB1 (Homo sapiens, UniProt P08183); experiment: Reversal of ABCB1-mediated multidrug resistance in human SW620/AD300 cells assessed as reduction in Rh123 efflux incubated for 4 hrs by flow cytometry analysis; assay type: cell-based; details: sw620/ad300, 4 h
Summary of the method: (§2)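 Cells pre-loaded with rhodamine 123, then efflux monitored in SW620 and SW620/AD300 cells over a range of modulator levels; mean ± SD of three independent experiments.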

[7] = molecular target: T3, Multidrug resistance-associated protein 1 (Homo sapiens, UniProt P33527); experiment: Reversal of ABCC1-mediated vincristine resistance in human KB-CV60 cells assessed as potentiation of vincristine-induced cytotoxicity by measuring change in vincristine IC50 at 2.5 uM incubated for 48 hrs by SRB assay relative to vincristine IC50; assay type: cell-based
Summary of the method: (§3)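 ABCC1-overexpressing KB-CV60 cells: vincristine IC50 determined alone or with modulator at 2.5 or 5 μM; MK571 25 μM reference; reversal fold calculated as IC50 ratio without/with modulator.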

[8] = molecular target: T2, ATP-dependent translocase ABCB1; experiment: Reversal of ABCB1-mediated multidrug resistance in human SW620/AD300 cells assessed as increase in Rh123 accumulation at 0.01 to 0.5 uM incubated for 4 hrs by flow cytometry; assay type: cell-based; details: sw620/ad300, 4 h; summary of the method: as §1
K562/A02 [9] = experiment: Effect on tumor size of human K562/A02 cells xenografted in BALB/c mouse at 30 mg/kg, iv administered every 2 days for 14 days measured during compound dosing by caliper method; assay type: ADME, organism-based; details: in vivo
Summary of the method: (§4)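 Mice bearing subcutaneous ABCB1-overexpressing K562/A02 xenografts treated with DOX alone, modulator alone, or combinations (verapamil as comparator) for 14 days; tumor volume measured every two days.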

[10] = molecular target: T2, ATP-dependent translocase ABCB1; experiment: Binding affinity to ABCB1 in human SW620/AD300 cells assessed as increase in thermal stability of ABCB1 at 20 uM incubated for 30 to 60 mins followed by heating at 40.5 to 59.5 degC by […]; assay type: cell-based; details: sw620/ad300, 20 µM
K562/A02 [11] = experiment: Potentiation of DOX-induced anti tumor activity against human K562/A02 cells xenografted in BALB/c mouse assessed as reduction in tumor weight at 30 mg/kg, iv administered every 2 days for 14 days measured 24 hrs post-last dose; assay type: functional, organism-based
Summary of the method: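 K562/A02 subcutaneous xenograft mice treated 14 days with DOX with or without modulator; tumors excised and weighed at Day 14.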

[12] = molecular target: T2, ATP-dependent translocase ABCB1; experiment: Reversal of ABCB1-mediated multidrug resistance in human SW620 cells assessed as reduction in Rh123 efflux at 0.01 to 0.5 uM incubated for 4 hrs by flow cytometry analysis; assay type: cell-based; details: sw-620, 4 h; summary of the method: as §2
[13] = molecular target: T3, Multidrug resistance-associated protein 1; experiment: Reversal of ABCC1-mediated vincristine resistance in human KB-CV60 cells assessed as potentiation of vincristine-induced cytotoxicity by measuring change in vincristine IC50 at 5 uM incubated for 48 hrs by SRB assay relative to vincristine IC50; assay type: cell-based; summary of the method: as §3
[14] = molecular target: T2, ATP-dependent translocase ABCB1; experiment: Reversal of Pgp-mediated DOX resistance in human SW620/AD300 cells assessed as potentiation of DOX-induced cytotoxicity by measuring change in DOX IC50 at 1 uM incubated for 48 hrs by SRB assay relative to DOX alone; assay type: cell-based; details: sw620/ad300, 48 h
[15] = molecular target: T2, ATP-dependent translocase ABCB1; experiment: Reversal of Pgp-mediated DOX resistance in human SW620/AD300 cells assessed as potentiation of DOX-induced cytotoxicity by measuring inhibition of cell proliferation at 1 uM incubated for 48 hrs by SRB assay (reference value: 5.3 +/- 3 %); assay type: cell-based
K562/A02 [16] = experiment: Potentiation of DOX-induced anti tumor activity against human K562/A02 cells xenografted in BALB/c mouse assessed as tumor size at 30 mg/kg, iv administered every 2 days for 14 days measured during compound dosing by caliper method (reference value: 610 mm3); assay type: functional; summary of the method: as §4

T2 sequence (P08183 whole entry): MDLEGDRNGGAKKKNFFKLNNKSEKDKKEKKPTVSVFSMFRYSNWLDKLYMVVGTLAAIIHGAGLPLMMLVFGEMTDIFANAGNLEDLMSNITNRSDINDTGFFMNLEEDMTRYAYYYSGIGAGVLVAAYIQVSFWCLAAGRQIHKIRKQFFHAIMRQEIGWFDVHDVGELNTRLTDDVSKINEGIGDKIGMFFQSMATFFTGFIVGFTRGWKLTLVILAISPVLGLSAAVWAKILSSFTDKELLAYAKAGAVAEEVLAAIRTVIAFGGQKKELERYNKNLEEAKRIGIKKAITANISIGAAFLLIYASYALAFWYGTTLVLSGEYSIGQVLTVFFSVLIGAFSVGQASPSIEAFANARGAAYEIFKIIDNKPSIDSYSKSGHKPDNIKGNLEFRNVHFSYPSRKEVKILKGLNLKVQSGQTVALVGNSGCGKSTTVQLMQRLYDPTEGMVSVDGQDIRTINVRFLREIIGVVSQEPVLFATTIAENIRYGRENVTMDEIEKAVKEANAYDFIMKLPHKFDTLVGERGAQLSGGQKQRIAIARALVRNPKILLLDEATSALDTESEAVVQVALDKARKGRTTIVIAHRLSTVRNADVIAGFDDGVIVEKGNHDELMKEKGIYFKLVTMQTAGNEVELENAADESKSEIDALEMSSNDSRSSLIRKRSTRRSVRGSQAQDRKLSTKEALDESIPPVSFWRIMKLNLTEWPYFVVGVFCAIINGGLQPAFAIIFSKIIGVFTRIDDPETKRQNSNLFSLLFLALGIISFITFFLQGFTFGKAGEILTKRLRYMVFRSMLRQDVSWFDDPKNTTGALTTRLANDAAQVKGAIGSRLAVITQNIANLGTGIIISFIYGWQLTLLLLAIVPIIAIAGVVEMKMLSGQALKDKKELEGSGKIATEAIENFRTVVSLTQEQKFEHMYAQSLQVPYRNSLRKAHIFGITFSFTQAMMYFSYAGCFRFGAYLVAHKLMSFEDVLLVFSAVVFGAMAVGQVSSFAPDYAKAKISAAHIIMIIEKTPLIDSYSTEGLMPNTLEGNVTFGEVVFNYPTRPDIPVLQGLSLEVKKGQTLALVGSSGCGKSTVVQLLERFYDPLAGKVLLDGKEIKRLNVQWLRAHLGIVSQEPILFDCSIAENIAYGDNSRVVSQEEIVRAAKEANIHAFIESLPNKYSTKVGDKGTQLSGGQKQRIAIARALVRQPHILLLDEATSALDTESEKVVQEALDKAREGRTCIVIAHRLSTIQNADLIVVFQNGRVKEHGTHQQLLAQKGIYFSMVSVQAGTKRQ
T3 sequence (P33527 whole entry): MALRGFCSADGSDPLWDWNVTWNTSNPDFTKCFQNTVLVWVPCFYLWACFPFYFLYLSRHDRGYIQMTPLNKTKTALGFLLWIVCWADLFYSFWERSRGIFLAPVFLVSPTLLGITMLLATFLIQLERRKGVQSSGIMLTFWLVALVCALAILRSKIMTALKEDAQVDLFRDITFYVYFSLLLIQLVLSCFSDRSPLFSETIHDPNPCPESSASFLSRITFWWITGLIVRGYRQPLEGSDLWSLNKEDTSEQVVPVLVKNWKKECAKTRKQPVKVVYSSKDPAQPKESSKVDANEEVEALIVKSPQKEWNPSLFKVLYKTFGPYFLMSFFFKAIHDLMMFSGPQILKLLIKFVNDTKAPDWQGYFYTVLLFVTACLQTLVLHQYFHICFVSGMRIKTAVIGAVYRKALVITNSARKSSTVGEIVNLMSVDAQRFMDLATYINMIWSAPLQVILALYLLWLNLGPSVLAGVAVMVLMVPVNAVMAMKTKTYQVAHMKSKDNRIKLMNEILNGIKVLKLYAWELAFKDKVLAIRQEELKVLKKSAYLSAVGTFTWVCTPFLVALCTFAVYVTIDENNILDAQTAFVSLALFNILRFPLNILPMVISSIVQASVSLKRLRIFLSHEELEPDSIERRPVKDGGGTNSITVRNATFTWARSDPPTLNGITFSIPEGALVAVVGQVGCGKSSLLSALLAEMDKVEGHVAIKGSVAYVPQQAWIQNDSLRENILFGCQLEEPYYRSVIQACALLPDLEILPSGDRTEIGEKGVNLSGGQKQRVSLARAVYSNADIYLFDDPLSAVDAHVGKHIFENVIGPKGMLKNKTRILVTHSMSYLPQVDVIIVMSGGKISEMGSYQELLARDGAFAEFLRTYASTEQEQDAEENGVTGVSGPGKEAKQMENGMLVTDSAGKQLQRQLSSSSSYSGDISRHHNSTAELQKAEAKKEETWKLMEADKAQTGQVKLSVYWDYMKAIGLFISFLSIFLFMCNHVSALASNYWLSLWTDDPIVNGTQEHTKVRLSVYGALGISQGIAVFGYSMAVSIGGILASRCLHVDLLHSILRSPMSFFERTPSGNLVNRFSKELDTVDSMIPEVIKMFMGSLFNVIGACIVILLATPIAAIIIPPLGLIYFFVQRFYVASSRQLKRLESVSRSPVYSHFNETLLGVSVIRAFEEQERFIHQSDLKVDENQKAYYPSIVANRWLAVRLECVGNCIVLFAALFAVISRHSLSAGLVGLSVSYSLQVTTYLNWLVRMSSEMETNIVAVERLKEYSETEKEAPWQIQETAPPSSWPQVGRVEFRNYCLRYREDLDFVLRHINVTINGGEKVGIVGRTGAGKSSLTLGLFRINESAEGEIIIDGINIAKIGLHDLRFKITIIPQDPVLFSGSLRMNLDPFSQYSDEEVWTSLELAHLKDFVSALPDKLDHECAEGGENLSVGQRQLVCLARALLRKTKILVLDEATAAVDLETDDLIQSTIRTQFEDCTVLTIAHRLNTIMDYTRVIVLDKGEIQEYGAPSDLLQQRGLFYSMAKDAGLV

Activity [6]: Dose-dependent effect | Activity [8]: Active | Activity [10]: Active | Activity [12]: Not Active
Structure (SMILES): COc1cc2c(cc1OC)CN(CCc1ccc(NC(=O)/C=C/c3ccc(Oc4ccc(-c5ccccn5)c(Cl)c4)nc3)cc1)CC2
inhibition at 48 h, 10 µM [1]: 9.7% | Activity (SW620/AD300): inactive | Activity [2]: Non-Toxic | Activity (SW-620): inactive | fold change (FC) [3]: 2.32 | fold change (FC) [4]: 0.99 | Activity [5]: Non-Toxic | fold change (FC) [7]: 1.12 | Activity (K562/A02 [9]): Non-Toxic | Activity (K562/A02 [11]): Active | fold change (FC) [13]: 1.43 | fold change (FC) [14]: 59.63 | inhibition at 1 µM [15]: 60.3% | Activity (K562/A02 [16]): 437 mm3
